Source: ChEMBL document CHEMBL1629636, “In vitro susceptibility of Borrelia spielmanii to antimicrobial agents commonly used for treatment of Lyme disease” (2009)
Values after ≈ are worked out from the molar mass of the structure shown.

How the values were obtained:
Assay type in all cases: functional
[1] = tested on: Borrelia burgdorferi; test: Antimicrobial activity against Borrelia burgdorferi isolate LW2 after 72 hrs by colorimetric assay; settings: Borreliella burgdorferi, isolate LW2, 72 h
Outline: (§1)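 Tested in microtiter trays preloaded with lyophilized antibiotics; clinical isolates were low-passage (10 to 20 passages). MIC was read by colorimetric assay after 72 h. MBC was defined as 100% killing in liquid medium at 72 h: aliquots from vials showing no growth were diluted 1:1,000 in BSK and checked for regrowth after 3 weeks of subculture. Values are medians of three independent experiments on separate days.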

[2] = Antimicrobial activity against Borrelia burgdorferi B31 after 72 hrs by colorimetric assay; settings: Borreliella burgdorferi; outline: as §1
[3] = tested on: Borrelia spielmanii; test: Antimicrobial activity against Borrelia spielmanii isolate PC-Eq17 after 72 hrs by colorimetric assay; settings: Borreliella spielmanii, isolate PC-Eq17, 72 h; outline: as §1
[4] = tested on: Staphylococcus aureus; test: Antimicrobial activity against Staphylococcus aureus ATCC 29213 after 72 hrs by colorimetric assay; settings: ATCC 29213, 72 h
Outline: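 Quality-control MIC followed the CLSI method with two changes: BSK medium was used, and the antibiotic-medium preparation was preincubated for 48 h before testing. Tests were run on three different days, and the MIC reported is the median of the three.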

[5] = tested on: Borrelia afzelii; test: Antimicrobial activity against Borrelia afzelii isolate G1039 after 72 hrs by colorimetric assay; settings: Borreliella afzelii, isolate G1039, 72 h; outline: as §1
[6] = tested on: Borrelia afzelii; test: Antimicrobial activity against Borrelia afzelii isolate FEM1 after 72 hrs by colorimetric assay; settings: Borreliella afzelii, isolate FEM1, 72 h; outline: as §1
[7] = tested on: Borrelia spielmanii; test: Antimicrobial activity against Borrelia spielmanii isolate PMew after 72 hrs by colorimetric assay; settings: Borreliella spielmanii; outline: as §1
[8] = tested on: Borrelia; test: Antimicrobial activity against Borrelia clinical isolate after 72 hrs by colorimetric assay; settings: for MIC90: Borrelia, 72 h; outline: as §1
[9] = tested on: Borrelia spielmanii; test: Antimicrobial activity against Borrelia spielmanii isolate PMai after 72 hrs by colorimetric assay; settings: Borreliella spielmanii; outline: as §1
[10] = Antimicrobial activity against Borrelia spielmanii A14S after 72 hrs by colorimetric assay; settings: Borreliella spielmanii
Outline: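 Low-passage isolates (10 to 20 passages) grown in BSK medium were tested in microtiter trays precoated with lyophilized antimicrobials. MIC was read colorimetrically after 72 h. Independent experiments were run on three different days, and the MIC reported is the median of the three.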

[11] = tested on: Borrelia afzelii; test: Antimicrobial activity against Borrelia afzelii isolate G600 after 72 hrs by colorimetric assay; settings: Borreliella afzelii, isolate G600, 72 h; outline: as §1
[12] = tested on: Borrelia spielmanii; test: Antimicrobial activity against Borrelia spielmanii isolate PSig2 after 72 hrs by colorimetric assay; settings: Borreliella spielmanii, isolate PSig2, 72 h; outline: as §1
[13] = tested on: Borrelia garinii; test: Antimicrobial activity against Borrelia garinii isolate G1 after 72 hrs by colorimetric assay; settings: Borreliella garinii, isolate G1, 72 h; outline: as §1
[14] = tested on: Borrelia garinii; test: Antimicrobial activity against Borrelia garinii isolate PSth after 72 hrs by colorimetric assay; settings: Borreliella garinii; outline: as §1
[15] = tested on: Borrelia spielmanii; test: Antimicrobial activity against Borrelia spielmanii isolate PHap after 72 hrs by colorimetric assay; settings: Borreliella spielmanii; outline: as §1
[16] = tested on: Borrelia garinii; test: Antimicrobial activity against Borrelia garinii isolate M2094 after 72 hrs by colorimetric assay; settings: Borreliella garinii, isolate M2094, 72 h; outline: as §1
[17] = tested on: Borrelia spielmanii; test: Antimicrobial activity against Borrelia spielmanii isolate PJes after 72 hrs by colorimetric assay; settings: Borreliella spielmanii; outline: as §1
[18] = tested on: Borrelia spielmanii; test: Antimicrobial activity against Borrelia spielmanii isolate TIsar2 after 72 hrs by colorimetric assay; settings: Borreliella spielmanii, isolate TIsar2, 72 h; outline: as §1
[19] = tested on: Borrelia spielmanii; test: Antimicrobial activity against Borrelia spielmanii isolate PAnz after 72 hrs by colorimetric assay; settings: Borreliella spielmanii; outline: as §1
[20] = tested on: Borrelia spielmanii; test: Antimicrobial activity against Borrelia spielmanii isolate TIsar3 after 72 hrs by colorimetric assay; settings: Borreliella spielmanii, isolate TIsar3, 72 h; outline: as §1

Row | Structure (SMILES) | MBC [1] [µg/mL] | MIC [1] [µg/mL] | MBC [2] [µg/mL] | MIC [2] [µg/mL] | MBC [3] [µg/mL] | MIC [3] [µg/mL] | MIC [4] [µg/mL] | MBC [5] [µg/mL] | MIC [5] [µg/mL] | MBC [6] [µg/mL] | MIC [6] [µg/mL] | MBC [7] [µg/mL] | MIC [7] [µg/mL] | MBC90 [8] [µg/mL] | MIC90 [8] [µg/mL] | MBC [9] [µg/mL] | MIC [9] [µg/mL] | MBC [10] [µg/mL] | MIC [10] [µg/mL] | MBC [11] [µg/mL] | further results
1 | CC1(C)S[C@@H]2[C@H](NC(=O)[C@H](N)c3ccc(O)cc3)C(=O)N2[C@H]1C(=O)O [AMOXICILLIN] | 4 (≈ 10.9 µM) | 1 (≈ 2.74 µM) | 16 (≈ 43.8 µM) | 0.5 (≈ 1.37 µM) | > 16 | 0.5 (≈ 1.37 µM) | 2 (≈ 5.47 µM) | 8 (≈ 21.9 µM) | 0.5 (≈ 1.37 µM) | 4 (≈ 10.9 µM) | 4 (≈ 10.9 µM) | > 16 | 1 (≈ 2.74 µM) | >16 | 2 (≈ 5.47 µM) | 8 (≈ 21.9 µM) | 2 (≈ 5.47 µM) | 16 (≈ 43.8 µM) | 0.25 (≈ 0.684 µM) | 4 (≈ 10.9 µM) | MIC [11]: 1 µg/mL (≈ 2.74 µM); MBC [12]: 16 µg/mL (≈ 43.8 µM); MIC [12]: 0.5 µg/mL (≈ 1.37 µM); MBC [13]: 16 µg/mL (≈ 43.8 µM); MIC [13]: ≤ 0.125 µg/mL; MBC [14]: 8 µg/mL (≈ 21.9 µM); MIC [14]: 0.125 µg/mL (≈ 0.342 µM); MBC [15]: > 16 µg/mL; MIC [15]: 2 µg/mL (≈ 5.47 µM); MBC [16]: 16 µg/mL (≈ 43.8 µM); MIC [16]: 0.25 µg/mL (≈ 0.684 µM); MBC [17]: 16 µg/mL (≈ 43.8 µM); MIC [17]: 0.25 µg/mL (≈ 0.684 µM); MBC [18]: 16 µg/mL (≈ 43.8 µM); MIC [18]: ≤ 0.125 µg/mL; MBC [19]: 16 µg/mL (≈ 43.8 µM); MIC [19]: 0.25 µg/mL (≈ 0.684 µM); MBC [20]: 4 µg/mL (≈ 10.9 µM); MIC [20]: 2 µg/mL (≈ 5.47 µM)
2 | CO/N=C(\C(=O)N[C@@H]1C(=O)N2C(C(=O)O)=C(COC(N)=O)CS[C@H]12)c1ccco1 [CEFUROXIME] | 8 (≈ 18.9 µM) | 0.125 (≈ 0.295 µM) | > 8 | 0.125 (≈ 0.295 µM) | > 8 | 0.125 (≈ 0.295 µM) | 2 (≈ 4.71 µM) | 8 (≈ 18.9 µM) | 0.125 (≈ 0.295 µM) | > 8 | 0.5 (≈ 1.18 µM) | > 8 | 0.125 (≈ 0.295 µM) | >8 | 0.25 (≈ 0.589 µM) | 8 (≈ 18.9 µM) | 0.125 (≈ 0.295 µM) | 8 (≈ 18.9 µM) | 0.125 (≈ 0.295 µM) | 4 (≈ 9.43 µM) | MIC [11]: 0.25 µg/mL (≈ 0.589 µM); MBC [12]: 8 µg/mL (≈ 18.9 µM); MIC [12]: 0.125 µg/mL (≈ 0.295 µM); MBC [13]: > 8 µg/mL; MIC [13]: 0.125 µg/mL (≈ 0.295 µM); MBC [14]: > 8 µg/mL; MIC [14]: 0.125 µg/mL (≈ 0.295 µM); MBC [15]: > 8 µg/mL; MIC [15]: 0.25 µg/mL (≈ 0.589 µM); MBC [16]: > 8 µg/mL; MIC [16]: 0.125 µg/mL (≈ 0.295 µM); MBC [17]: 8 µg/mL (≈ 18.9 µM); MIC [17]: 0.125 µg/mL (≈ 0.295 µM); MBC [18]: 2 µg/mL (≈ 4.71 µM); MIC [18]: 0.125 µg/mL (≈ 0.295 µM); MBC [19]: > 8 µg/mL; MIC [19]: 0.125 µg/mL (≈ 0.295 µM); MBC [20]: 4 µg/mL (≈ 9.43 µM); MIC [20]: 0.5 µg/mL (≈ 1.18 µM)
